According to ChEMBL document CHEMBL3352776, “Synthesis and biological evaluation of novel chiral diazepine derivatives as bombesin receptor subtype-3 (BRS-3) agonists incorporating an antedrug approach” (Bioorg Med Chem, 2015):
Converted amounts (≈) assume the structure as drawn.

Legend:
[1] = Cmax in mouse at 30 mg/kg, po; type: ADME, organism-based; design: dose 30 mg/kg, route oral; conditions: in vivo
[2] = target: T1, Bombesin receptor subtype-3 (Mus musculus, UniProt O54798); assay: Agonist activity at mouse BRS3 expressed in CHO-K1 cells by IP-One HTRF assay; type: cell-based
T1 sequence (O54798 whole entry): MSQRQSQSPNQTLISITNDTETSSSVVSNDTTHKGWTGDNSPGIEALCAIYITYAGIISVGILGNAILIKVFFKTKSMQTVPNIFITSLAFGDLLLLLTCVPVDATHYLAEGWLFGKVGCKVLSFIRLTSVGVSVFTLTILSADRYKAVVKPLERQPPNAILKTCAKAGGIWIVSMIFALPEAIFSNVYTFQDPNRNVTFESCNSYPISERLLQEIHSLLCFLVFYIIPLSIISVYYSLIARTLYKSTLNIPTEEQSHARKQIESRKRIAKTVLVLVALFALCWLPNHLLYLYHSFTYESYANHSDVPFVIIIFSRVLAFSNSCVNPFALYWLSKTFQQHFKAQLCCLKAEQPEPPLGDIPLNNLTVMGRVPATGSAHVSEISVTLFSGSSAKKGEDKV

[3] = target: T2, Bombesin receptor subtype-3 (Homo sapiens, UniProt P32247); assay: Agonist activity at human BRS3 expressed in CHO-K1 cells by IP-One HTRF assay; type: cell-based
T2 sequence (P32247 whole entry): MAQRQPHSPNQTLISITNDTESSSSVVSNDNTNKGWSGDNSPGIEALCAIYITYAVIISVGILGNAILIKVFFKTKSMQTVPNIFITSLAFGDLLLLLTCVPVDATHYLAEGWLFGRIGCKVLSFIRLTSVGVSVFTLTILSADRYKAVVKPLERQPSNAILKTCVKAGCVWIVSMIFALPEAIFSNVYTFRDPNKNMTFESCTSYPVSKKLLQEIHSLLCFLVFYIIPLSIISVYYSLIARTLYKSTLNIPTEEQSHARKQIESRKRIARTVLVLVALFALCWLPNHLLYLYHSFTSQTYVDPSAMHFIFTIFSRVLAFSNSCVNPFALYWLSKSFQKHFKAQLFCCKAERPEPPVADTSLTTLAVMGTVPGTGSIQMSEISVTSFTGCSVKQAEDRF

[4] = system: Mus musculus; assay: Drug metabolism in mouse assessed as ratio of compound to 3-[2-[(5R)-5-(carboxymethyl)-8-(trifluoromethyl)-1,2,3,5-tetrahydropyrido[2,3-e][1,4]diazepin-4-yl]-2-oxoethyl]benzoic acid inactive metabolites at 30 mg/kg, po; type: ADME, organism-based; design: dose 30 mg/kg, route oral; conditions: in vivo
[5] = system: Mus musculus; assay: Cmax in mouse assessed as 3-[2-[(5R)-5-(carboxymethyl)-8-(trifluoromethyl)-1,2,3,5-tetrahydropyrido[2,3-e][1,4]diazepin-4-yl]-2-oxoethyl]benzoic acid inactive metabolite at 30 mg/kg, po; type: ADME, organism-based; design: dose 30 mg/kg, route oral; conditions: in vivo
Outline: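 Mice acclimated 7–11 days with free access to chow and tap water, then given the ester parent orally at 30 mg/kg as a suspension in 0.5 (w/v)% methyl cellulose 400. Plasma was stored at −20 °C. The carboxylic acid metabolite was quantified in plasma by LC–MS/MS. Cmax is the average of 2 or 3 mice.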

[6] = system: Canis familiaris; assay: Cardiotoxicity in beagle dog assessed as blood pressure at 3 mg/kg/3 ml, iv for 30 mins; type: toxicity, organism-based, Canis lupus familiaris; design: route intravenous; conditions: in vivo, 0.5 h
Outline: (§1)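 Dogs were anaesthetized with halothane (0.5–1.5% end-tidal) after iv thiopental 30 mg/kg. Compound was dispersed at 1 mg/mL in 20% hydroxypropyl-β-cyclodextrin and infused into the femoral vein at 3 mg/kg/3 mL over 30 min. Femoral artery HR and mean BP were recorded for 60 min, normalized to the 0-min value; n = 2.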

[7] = system: Canis familiaris; assay: Cardiotoxicity in beagle dog assessed as heart rate at 3 mg/kg/3 ml, iv for 30 mins; type: toxicity, organism-based, Canis lupus familiaris; design: route intravenous; conditions: in vivo, 0.5 h; outline: as §1
[8] = system: Mus musculus; assay: Cmax in mouse assessed as 2-[(5R)-4-[2-(3-hydroxyphenyl)acetyl]-8-(trifluoromethyl)-1,2,3,5-tetrahydropyrido[2,3-e][1,4]diazepin-5-yl]acetic acid inactive metabolite at 30 mg/kg, po; type: ADME, organism-based; design: dose 30 mg/kg, route oral; conditions: in vivo
[9] = system: Mus musculus; assay: Drug metabolism in mouse assessed as ratio of compound to 2-[(5R)-4-[2-(3-hydroxyphenyl)acetyl]-8-(trifluoromethyl)-1,2,3,5-tetrahydropyrido[2,3-e][1,4]diazepin-5-yl]acetic acid at 30 mg/kg, po; type: ADME, organism-based; design: dose 30 mg/kg, route oral; conditions: in vivo
[10] = system: Mus musculus; assay: Tmax in mouse assessed as 2-[(5R)-4-[2-(3-hydroxyphenyl)acetyl]-8-(trifluoromethyl)-1,2,3,5-tetrahydropyrido[2,3-e][1,4]diazepin-5-yl]acetic acid at 30 mg/kg, po; type: ADME, organism-based; design: dose 30 mg/kg, route oral; conditions: in vivo
[11] = Solubility of the compound in JP2; type: physicochemical
[12] = Tmax in mouse at 30 mg/kg, po; type: ADME, organism-based; design: dose 30 mg/kg, route oral; conditions: in vivo
[13] = system: Mus musculus; assay: Half life in mouse assessed as 2-[(5R)-4-[2-(3-Hydroxyphenyl)acetyl]-8-(trifluoromethyl)-1,2,3,5-tetrahydropyrido[2,3-e][1,4]diazepin-5-yl]acetic acid at 30 mg/kg, po; type: ADME, organism-based; design: dose 30 mg/kg, route oral; conditions: in vivo
[14] = system: Mus musculus; assay: AUC in mouse assessed as 2-[(5R)-4-[2-(3-Hydroxyphenyl)acetyl]-8-(trifluoromethyl)-1,2,3,5-tetrahydropyrido[2,3-e][1,4]diazepin-5-yl]acetic acid at 30 mg/kg, po; type: ADME, organism-based, Plasma; design: dose 30 mg/kg, route oral; conditions: in vivo
[15] = (§2) AUC in mouse at 30 mg/kg, po; type: ADME, organism-based, Plasma; design: dose 30 mg/kg, route oral; conditions: plasma
[16] = Fraction unbound in mouse plasma; type: ADME, cell-free
Outline: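 Unbound fraction measured in mouse plasma.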

[17] = (§3) Half life in mouse at 30 mg/kg, po; type: ADME, organism-based; design: dose 30 mg/kg, route oral; conditions: in vivo
[18] = system: Mus musculus; assay: Antiobesity activity in C57BL/6N mouse assessed as reduction in food intake at 30 mg/kg, po single dose; type: functional
Outline: (§4)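 Male C57BL/6N mice, 7 weeks old, were fasted 16 h, housed singly and habituated 1 h. They then received a single oral dose (1, 3, 10, 30 mg/kg) or vehicle (0.5% methylcellulose). Chow was given 1 h later and cumulative intake over 6 h was recorded. n = 4–5; Dunnett's test versus vehicle.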

[19] = system: Mus musculus; assay: Antiobesity activity in po dosed C57BL/6N mouse assessed as anorectic effect; type: functional, organism-based; outline: as §4
[20] = system: Mus musculus; assay: as §2; type: ADME, organism-based, Plasma; design: dose 30 mg/kg, route oral; conditions: in vivo, BLD = below limit of detection
[21] = system: Mus musculus; assay: as §3; type: ADME, organism-based; design: dose 30 mg/kg, route oral; conditions: in vivo, BLD = below limit of detection

CC(C)COC(=O)c1cccc(CC(=O)N2CCNc3nc(C(F)(F)F)ccc3[C@H]2CC(=O)O)c1
Cmax [1]: 30.8 nM
EC50 [2]: 0.0054 µM
EC50 [3]: 0.0042 µM
Ratio [4]: 0.0145
Cmax [5]: 2120 nM

CC(C)COc1cccc(CC(=O)N2CCNc3nc(C(F)(F)F)ccc3[C@H]2CC(=O)O)c1
Activity [6]: Toxic
Activity [7]: Toxic

CCCCC(=O)Oc1cccc(CC(=O)N2CCNc3nc(C(F)(F)F)ccc3[C@H]2CC(=O)O)c1
Cmax [1]: 28.5 nM
EC50 [2]: 0.035 µM
EC50 [3]: 0.019 µM
Cmax [8]: 1630 nM
Ratio [9]: 0.0175

CC(C)(C)CC(=O)Oc1cccc(CC(=O)N2CCNc3nc(C(F)(F)F)ccc3[C@H]2CC(=O)O)c1
Cmax [1]: 5.8 nM
EC50 [2]: 0.02 µM
EC50 [3]: 0.0087 µM
Cmax [8]: 32.5 nM
Ratio [9]: 0.179

CC(C)C(=O)Oc1cccc(CC(=O)N2CCNc3nc(C(F)(F)F)ccc3[C@H]2CC(=O)O)c1
EC50 [2]: 0.282 µM
EC50 [3]: 0.068 µM
Cmax [8]: 680 nM
Ratio [9]: 0

O=C(O)C[C@@H]1c2ccc(C(F)(F)F)nc2NCCN1C(=O)Cc1cccc(O)c1
Cmax [1]: 40 nM
Tmax [10]: 15 min
solubility [11]: 780 µg/mL (≈ 1910 µM)
EC50 [2]: > 10 µM
EC50 [3]: > 10 µM
Tmax [12]: 15 min
t1/2 [13]: 15 min
AUC [14]: 1230 ng·h/mL
AUC [15]: 1230 ng·h/mL
fraction unbound [16]: > 0.3
half-life [17]: 15 min

O=C(O)C[C@@H]1c2ccc(C(F)(F)F)nc2NCCN1C(=O)Cc1cccc(C(=O)O)c1
EC50 [2]: > 10 µM
EC50 [3]: > 10 µM

CCCCOC(=O)c1cccc(CC(=O)N2CCNc3nc(C(F)(F)F)ccc3[C@H]2CC(=O)O)c1
Cmax [1]: 28.5 nM
EC50 [2]: 0.0056 µM
EC50 [3]: 0.004 µM
Ratio [4]: 0.0175
Cmax [5]: 1630 nM

CC(C)OC(=O)c1cccc(CC(=O)N2CCNc3nc(C(F)(F)F)ccc3[C@H]2CC(=O)O)c1
Cmax [1]: 1240 nM
EC50 [2]: 0.045 µM
EC50 [3]: 0.04 µM
Ratio [4]: 1.35
Cmax [5]: 918 nM

CC(C)CC(=O)Oc1cccc(CC(=O)N2CCNc3nc(C(F)(F)F)ccc3[C@H]2CC(=O)O)c1
Activity [6]: Non-toxic
solubility [11]: 900 µg/mL (≈ 1820 µM)
inhibition in vivo at 30 mg/kg [18]: 30%
EC50 [2]: 0.043 µM
EC50 [3]: 0.012 µM
Cmax [8]: 1260 nM
Activity [7]: Non-toxic
inhibition [19]: Dose-dependent effect
AUC [20]: BLD
fraction unbound [16]: 0.108
Ratio [9]: 0
t1/2 [21]: BLD

CC(C)(C)COC(=O)c1cccc(CC(=O)N2CCNc3nc(C(F)(F)F)ccc3[C@H]2CC(=O)O)c1
Cmax [1]: 12.7 nM
EC50 [2]: 0.0081 µM
EC50 [3]: 0.0056 µM
Ratio [4]: 0.0643
Cmax [5]: 197 nM

O=C(O)C[C@@H]1c2ccc(C(F)(F)F)nc2NCCN1C(=O)Cc1cccc(C(=O)OCC2CC2)c1
Cmax [1]: 39.3 nM
EC50 [2]: 0.0037 µM
EC50 [3]: 0.0034 µM
Ratio [4]: 0.131
Cmax [5]: 300 nM

O=C(O)C[C@@H]1c2ccc(C(F)(F)F)nc2NCCN1C(=O)Cc1cccc(OC(=O)CC2CC2)c1
EC50 [2]: 0.081 µM
EC50 [3]: 0.042 µM
Cmax [8]: 607 nM
Ratio [9]: 0
